# From PubChem BioAssay
# EBNA-1 inh: blocks EBNA-1 binding to DNA; inhibition, % at 14.8 µM; EBNA-1 DNA binding, fluorescence polarization; AID 1950; hit rate 0.34% among 300,000; in the data active means inhibition above about 28%
# NS3 helicase inh: HCV NS3 helicase inhibition. NS3 helicase DNA unwinding, Cy5 molecular beacon fluorescence. inhibition, % at 10.9 µM. hit rate 0.56% among 290,000. AID 1800;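 active means inhibition above the mean of all tested compounds plus 3 SD, set per campaign, cut at about 35% in these data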
#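 Assay system: hepatitis C virus NS3 helicase domain fragment enzyme. Also added: annealed dual-labelled DNA beacon duplex, ATP-started. Timing: 1 h reaction at 25 °C, ATP-initiated. Technique: Cy5 fluorescence at 0 and 60 min, beacon hairpin quenching. Evaluation: % inhibition of unwinding. Replication: one well per compound.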
# NR3A LBD binder: modulators (binders) of human NR3A ligand-binding domain. hit rate 2.5% among 340,000. Tm shift relative to glycine control, % at 25 µM. NR3A LBD differential scanning fluorimetry, Tm shift; 0% = protein alone, 100% = glycine-bound protein;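 active means melting temperature shift of at least 10% of the positive control shift, at one fixed dose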
# DNA FID counter: counter-screen for HCV NS3 helicase inhibitors: DNA intercalator displacement; DNA fluorescent intercalator displacement, fluorescence; inhibition, % at 7.9 µM; hit rate 0.17% among 290,000; AID 1845; in the data active means inhibition above about 37%;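 further: higher means more ethidium bromide displaced from hairpin DNA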
# FGF22 binding: FGF22 (human) thermal shift binding; Q9HCT0; recombinant FGF22 thermal shift, SYPRO orange fluorescence; percent of sucrose octasulfate shift, DMSO zero; activity (Tm shift, normalised), % at 9.99 µM; hit rate 1.5% among 340,000; AID 651658;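 active means mean Tm shift, scaled 0 neutral to 100 positive control, at about 1.3% or above, every replicate too, limit read from the data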
# Target sequence (Q9HCT0 whole entry, looked up): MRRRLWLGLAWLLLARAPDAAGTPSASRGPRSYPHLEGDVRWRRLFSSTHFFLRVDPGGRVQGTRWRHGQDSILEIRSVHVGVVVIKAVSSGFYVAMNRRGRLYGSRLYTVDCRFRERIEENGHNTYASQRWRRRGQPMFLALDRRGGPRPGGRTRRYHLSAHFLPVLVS
# ZTA counter: blocks Epstein-Barr virus ZTA, an EBNA-1 counter-screen; ZTA-DNA binding, fluorescence polarization; inhibition, % at 11 µM; hit rate 0.15% among 320,000; AID 2234; in the data active means inhibition above about 33%
# Target sequence (P03206 whole entry, looked up): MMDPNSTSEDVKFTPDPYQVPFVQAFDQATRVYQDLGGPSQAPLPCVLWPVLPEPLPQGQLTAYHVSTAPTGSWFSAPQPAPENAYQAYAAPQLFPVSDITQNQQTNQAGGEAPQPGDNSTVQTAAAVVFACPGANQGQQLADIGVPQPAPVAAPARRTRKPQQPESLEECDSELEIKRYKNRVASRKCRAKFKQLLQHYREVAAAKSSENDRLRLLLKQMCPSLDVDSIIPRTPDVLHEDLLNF
# Numbers stand for hits; 0 = inactive; - = not tested or not shown. The list is not random: actives were taken first. Their share in the collection is about 3.6%.
SMILES,EBNA-1 inh,NS3 helicase inh,NR3A LBD binder,DNA FID counter,FGF22 binding,ZTA counter
NS(=O)(=O)c1ccc(NC(=O)COC(=O)COc2ccc(Cl)cc2)cc1,0,0,0,0,43,0
C[C@@H]1CN([C@H](C)CO)C(=O)c2cccc(NC(=O)C3CC3)c2O[C@H]1CN(C)CC1CC1,-,-,-,-,0,-
Cc1[nH]nc(-c2ccc(O)c(C)c2O)c1Oc1ccccc1,0,0,0,0,-,0
Cc1cc(C(=O)N2CCCC(N3CCN(c4cccc(C(F)(F)F)c4)CC3)C2)no1 (stereo unspecified),0,0,20,0,0,0
Cc1ccc(S(=O)(=O)N[C@H]2C=C[C@@H](CC(=O)N3CCc4ccccc4C3)O[C@H]2CO)cc1,-,-,-,-,0,-
CC(C)c1nc(SCC(=O)Nc2ccc([N+](=O)[O-])cc2Br)n[nH]1,0,0,11,0,0,0
Cc1cc(C)cc(NC(=O)Nc2ccc3c(c2)C(=O)N(C)[C@@H]2CC[C@H](CC(=O)O)O[C@@H]2CO3)c1,-,-,-,-,0,-
Cc1cccc(N=C2NN=C(c3c(C)[nH]c4ccccc34)CS2)c1,0,0,19,0,0,0
CC(C)C(=O)Nc1nc2ccc(S(C)(=O)=O)cc2s1,0,0,0,0,0,0
CCOC(=O)c1cc2c(C)n(-c3ccc(OCC)cc3)c(C)c2cc(C(=O)OCC)c1=O,0,0,0,0,0,0
COc1ccc(C(=O)Nc2ccc3ccccc3c2)cc1,0,0,21,0,0,0
C/C(=N\NS(=O)(=O)c1ccc([N+](=O)[O-])cc1)c1ccc2c(c1)OCO2,-,0,0,0,0,-
CC1CCC(=O)N(CCOc2ccccc2)CC1 (stereo unspecified),0,0,0,0,0,0
Cc1ccc(OCc2nnc(SC(C)C(=O)O)n2Cc2ccccc2)cc1 (stereo unspecified),0,0,0,0,0,0
CC(=O)Nc1ccc(Nc2cc(C(C)C)nc3c(-c4ccccc4)c(C)nn23)cc1,0,0,17,0,0,0
O=C(N/N=C/c1ccc([N+](=O)[O-])o1)c1cc2ccccc2o1,0,0,10.4,0,0,0
CN(CC(=O)OCC(=O)Nc1ccccc1)S(=O)(=O)c1ccc(Cl)cc1,0,0,18,0,-,0
COc1cccc(/C=C2\SC(=S)N(CCC(=O)NCCc3ccc(O)cc3)C2=O)c1,0,0,16,0,0,0
C[C@H]1CN([C@@H](C)CO)C(=O)c2cc(NS(=O)(=O)c3cn(C)cn3)ccc2O[C@@H]1CN(C)S(=O)(=O)c1cccs1,-,-,-,-,0,-
Cc1ccc(N=Cc2ccc(N(C)C)cc2)cc1,0,0,0,0,-,0
O=C(O)COc1ccc(NC(=O)c2ccc3c(c2)C(=O)N(Cc2ccccc2)C3=O)cc1,0,0,10,0,0,0
Cc1ccc(S(=O)(=O)NCc2ccc(C(=O)NCCN(Cc3ccccc3)C(C)C)cc2)cc1,0,0,0,39,0,0
O=C(CSc1nc2ccccc2c(=O)[nH]1)Nc1ccc(N2CCOCC2)cc1,0,0,17,0,0,0
CCOc1ccc(CCN2C(=S)N([C@@H](CC(C)C)CN3CCC[C@@H]3CN3C(=S)NC[C@@H]3CC(C)C)C[C@@H]2Cc2ccc(O)cc2)cc1,-,-,-,-,0,-
COC(=O)[C@]1(C)N[C@H](CN(C)C(=O)c2ccccc2)[C@@H]2C(=O)N(Cc3ccccc3)C(=O)[C@@H]21,-,-,0,-,0,-
SMILES,EBNA-1 inh,NS3 helicase inh,NR3A LBD binder,DNA FID counter,FGF22 binding,ZTA counter
Cc1[nH]nc(-c2ccc(OCc3cnn(-c4ccccc4)c3)cc2O)c1Oc1ccc(F)cc1,0,0,20,0,-,0
Cc1onc(-c2c(F)cccc2Cl)c1C(=O)Nc1cc(S(=O)(=O)N2CCCCC2)ccc1O,-,-,16,-,0,-
CN1c2ccc(-c3ccccc3)cc2[C@H]2[C@H](CCN2S(=O)(=O)c2ccccc2F)[C@@H]1CO,-,-,-,-,0,-
Cc1cc(C(=O)CSc2nnnn2-c2ccc(O)cc2)c(C)n1Cc1ccc2c(c1)OCO2,0,0,0,0,-,0
Cc1ccc([N+](=O)[O-])cc1S(=O)(=O)Nc1cccc(-c2ccc(N3CCCC3)nn2)c1,0,-,12,-,0,0
CCC(=O)N1C[C@@H](C)[C@@H](OC)CN(C)C(=O)c2ccc(NC(=O)c3cnccn3)cc2OC[C@@H]1C,-,-,-,-,0,-
N#CCCn1cc(C(=O)Nc2ccccc2Br)c(-c2cc3ccccc3o2)n1,0,0,0,0,-,0
O=C(O)COc1ccc(Br)cc1/C=C1/SC(=O)N(CC(=O)N2CCCC2)C1=O,0,0,0,0,-,0
COc1ccc(/C=N/NS(=O)(=O)c2ccc(F)cc2)cc1COc1cc(F)ccc1[N+](=O)[O-],0,0,11,0,0,0
C/C(=N\NC(=O)c1cccc(N/N=C(\C)c2cc(O)ccc2O)c1)c1cc(O)ccc1O,0,0,14,0,43,0
Cc1cc(N)n(-c2nc3ccccc3s2)n1,0,0,32.1,0,0,0
CCN(CC)S(=O)(=O)c1ccc(S(=O)(=O)Nc2ccc3c(c2)oc2ccccc23)cc1,0,0,24,0,-,0
Nc1n[nH]c(N)c1N=Nc1cccc(C(F)(F)F)c1,0,0,20,0,0,0
COc1cc2c(cc1OC)CN(CC(=O)Nc1ccccc1C#N)CC2,0,0,0,0,-,0
CC(=O)c1cc(-c2ccccc2)n(CCC(=O)NC2CCCCC2)c1C,0,0,0,0,-,0
C[C@@H]1CN([C@@H](C)CO)C(=O)c2cc(C#CC3CC3)cnc2O[C@@H]1CN(C)C(=O)c1ccccc1,-,-,-,-,0,-
Cc1noc(C)c1NC(=O)Nc1ccc2c(c1)CC(=O)N([C@H](C)CO)C[C@H](C)[C@H](CN(C)Cc1ccccc1)O2,-,-,-,-,0,-
CCSC1=NCCN1S(=O)(=O)c1ccc2ccccc2c1,0,0,0,0,44,0
CC(C)c1nnc(NC(=O)CCC(=O)NC2CCCc3ccccc32)s1 (stereo unspecified),0,0,11,0,-,0
CN(C)S(=O)(=O)c1cccc(C(=O)OCC(=O)Nc2sccc2C(N)=O)c1,0,0,0,0,-,0
COc1cc(CC(=O)Nc2cc(S(=O)(=O)N3CCOCC3)ccc2N2CCCC2)cc(OC)c1OC,-,-,0,-,0,-
CC(/C=C1\SC(=S)N(NC(=O)c2cccc(O)c2)C1=O)=C\c1ccccc1,0,0,22,0,-,0
CCOc1ccc(NCc2cccn2-c2nnc(N3CCC(C(=O)NCCCN4CC(C)CC(C)C4)CC3)s2)cc1 (stereo unspecified),0,0,0,38,0,0
O=C(Nc1cccc(NC(=O)c2ccc(-c3ccc(Br)cc3)o2)c1)c1ccco1,0,0,31,0,-,0
CC(NC(N)=O)C(=O)Nc1ccc(Cl)c(S(=O)(=O)Nc2ccc(Cl)cc2)c1 (stereo unspecified),0,0,0,0,0,0
Cc1noc(C)c1S(=O)(=O)Nc1ccc2c(c1)C(=O)N([C@@H](C)CO)C[C@@H](C)[C@H](CN(C)Cc1ccc3c(c1)OCO3)OCCCC[C@@H](C)O2,-,-,-,-,0,-
Cc1cccc(C(=O)NNC(=O)c2ccco2)c1,0,0,0,0,43,0
C[C@@H]1CN([C@H](C)CO)C(=O)c2cc(NS(=O)(=O)c3ccc(Cl)cc3)ccc2O[C@H]1CN(C)C(=O)Nc1ccc2c(c1)OCO2,-,-,-,-,0,-
Cc1cc(N2CCN(C)CC2)nc2ccc(NC(=S)N3CCN(c4ccc(F)cc4)CC3)cc12,0,0,0,0,0,0
